Values after ≈ are worked out from the molar mass of the structure shown.
Experiments:
[1] = Transport across hRMECs monolayer cells; assay type: in vitro ADME; conditions: human
In short: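 hRMEC monolayers were grown on 24-well 0.4 μm polycarbonate Transwells and used at TEER 200 Ω. After rinsing, 100 μmol/L compound in 37 °C HBSS was added apically. Basolateral samples were taken at 30, 60, 120, 240 and 360 min with replacement and analysed by HPLC (UV 230 nm). Papp=(ΔQ/Δt)/(A×C0), with A 0.33 cm², n=3. The ratio is Papp test/Papp fluorescein; a competition set used 24 h pre-incubation with 10 mmol/L taurine in both chambers.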

[2] = Transport across ARPE-19 monolayer cells; assay type: in vitro ADME; conditions: human
In short: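 ARPE-19 cells were seeded at 2.5×10⁵ cells/insert on 12-well 0.4 μm polycarbonate Transwells and used once TEER reached 150 Ω. After two HBSS rinses, 100 μmol/L compound in 37 °C HBSS was added apically. Basolateral samples were taken at 30, 60, 120, 240 and 360 min with replacement and analysed by HPLC. Papp=(ΔQ/Δt)/(A×C0), with A 1.12 cm², n=3. The ratio is Papp test/Papp fluorescein; a competition set used 24 h pre-incubation with 10 mmol/L taurine.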

[3] = system: ARPE-19; test: Cellular internalization by confocal scanning microscopy; assay type: cell-based; conditions: ARPE-19, 100 μmol/L, 37 °C
In short: (§1)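 Cells were seeded on confocal dishes at 5×10³ cells/well and grown 24 h at 37 °C. They were then exposed to 100 μmol/L test compound or fluorescein for 2 h or 6 h, and washed three times with HBSS. Intracellular fluorescence was imaged by laser scanning confocal microscopy, with excitation at 488 nm for fluorescein and 405 nm for the conjugate.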

[4] = system: hRMECs; test: as above; assay type: cell-based, human; conditions: 100 μmol/L, 37 °C
In short: as §1

[5] = Solubility study; assay type: physicochemical; conditions: doubly distilled water, 25 °C, thermodynamic from solid
In short: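 Excess solid was placed in doubly distilled water and shaken at 100 times/min at 25 °C for 24 h. It then stood a further 24 h at 25 °C and was centrifuged. The supernatant was assayed by HPLC on a Polar-RP column at 35 °C, with UV at 230 nm and pH 2.5 phosphate buffer/acetonitrile.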

[6] = n-octanol/water partition coefficient, shake flask method; assay type: physicochemical
In short: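 Shake-flask method: n-octanol and water were mutually presaturated (24 h shaking, 4000 rpm 10 min). The compound was dissolved in water-saturated octanol and mixed with an equal volume of octanol-saturated water. The mixture was shaken at 100 times/min at 25 °C for 24 h and centrifuged at 4000 rpm for 10 min. Both phases were diluted and quantified by HPLC (UV 230 nm), and P was calculated as C(oil)/C(water).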

Question: What does the source list for `O=C1OC2(c3ccc(O)cc3Oc3cc(O)ccc32)c2ccccc21` [Fluorescein]?
Answer: Papp at 360 min, 100 μmol/L [1]: 7.23 ± 0.92 ×10⁻⁶ cm/s; Papp at 360 min, 100 μmol/L [2]: 5.56 ± 0.8 ×10⁻⁶ cm/s; intracellular fluorescence (cellular uptake) ([3]; 2 h): strong fluorescence; intracellular fluorescence (cellular retention) ([3]; 6 h): almost no fluorescein was observed; intracellular fluorescence (cellular uptake) ([4]; 2 h): strong fluorescence; intracellular fluorescence (cellular retention) ([4]; 6 h): almost no fluorescein was observed; solubility at 24 h [5]: 6.75 µg/mL (≈ 20.3 µM); logP at 24 h [6]: 1.55

From PMC4629109 (Acta Pharmaceutica Sinica. B, 2014)
